Measured values taken from the M2OR odorant receptor database.

The compounds below were run against T1, UniProt A2ATE5. Details: stereoisomer not certain.
T1 sequence (whole entry): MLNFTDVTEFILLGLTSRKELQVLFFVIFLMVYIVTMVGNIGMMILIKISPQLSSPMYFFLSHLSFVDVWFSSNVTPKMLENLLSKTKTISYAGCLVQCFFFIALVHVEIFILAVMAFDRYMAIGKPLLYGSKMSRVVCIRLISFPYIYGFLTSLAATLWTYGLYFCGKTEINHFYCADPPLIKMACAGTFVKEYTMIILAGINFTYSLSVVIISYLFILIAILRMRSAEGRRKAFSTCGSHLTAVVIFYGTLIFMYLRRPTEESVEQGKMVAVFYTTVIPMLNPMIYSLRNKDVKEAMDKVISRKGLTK
Outline: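 Values were gathered from published papers (main text and supplementary material), with extra details requested from the original authors when needed, and checked for typos and inconsistencies. Each receptor–molecule pair is called responsive (active) if the original authors judged the measured signal statistically different from baseline, and non-responsive (inactive) otherwise. Assay methods varied by source, often transient mammalian cell-line luciferase assays. Recorded details include cell line, G-protein, co-transfected protein and tags.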

Odorant receptor agonist call, inactive:
CCCC=O
CCCCCCCCCCOC(C)=O
C=CC(=O)CCCCC
C=C(C)C1CCC(C)C(O)C1 (centres undefined)
CCc1ccc(O)cc1
CNc1ccccc1C(=O)OC
C=CC(C)=CCC=C(C)CCC=C(C)C
Cc1ccc(C(C)C)cc1
C1CCOCC1
c1ccc2ncccc2c1
CCCCCC(=Cc1ccccc1)C(OC)OC
CCC(C)O (centres undefined)
C=CC(=C)CCC=C(C)C
CC(=O)OC1(C)CCC23CC1C(C)(C)C2CCC3C (centres undefined)
CCCCCCC(=O)OCCCC
CC1CC=CCCCCCCCCCC(=O)C1 (centres undefined)
CC=C(C)C=O
OCCc1ccccc1
CCCO
CCCCCCCCC=CC=O
CCC=CCCC=CC=O
CCCCCCCCCC=CC=O
O=C(O)CCCCCCCCC(=O)O
O=C(O)C1CCC1
